{"source": "ChEMBL document CHEMBL3425469", "about": "“Discovery of imidazo[2,1-b]thiazole HCV NS4B inhibitors exhibiting synergistic effect with other direct-acting antiviral agents” (J Med Chem, 2015)", "key": {"[1]": {"test_system": "Hepatitis C virus", "experiment": "Antiviral activity against Hepatitis C virus genotype 1b Con 1 infected in human HuH7 cells at 10 nM after 72 hrs by luciferase assay in presence of 0.08 nM daclatasvir", "assay_type": "functional, Hepacivirus hominis, Huh-7", "in_short": "(§1)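 Stable Con1 GT1b bicistronic luciferase replicon in Huh-7 cells, 8000 cells/well. Test compound and a marketed DAA or clemizole added alone or together at varied concentrations, 0.5% DMSO final. 72 h at 37°C, then luciferase read with Bright-Glo. Inhibition expressed as % of untreated control, with cytotoxicity run in parallel. CI and DRI derived by the Chou–Talalay median-effect method.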"}, "[2]": {"test_system": "Hepatitis C virus", "experiment": "Antiviral activity against Hepatitis C virus genotype 1b Con 1 infected in human HuH7 cells at 10 nM after 72 hrs by luciferase assay in presence of 240 nM sofobuvir", "assay_type": "functional, Hepacivirus hominis, Huh-7", "in_short": "as §1"}, "[3]": {"test_system": "Hepatitis C virus", "experiment": "Antiviral activity against Hepatitis C virus genotype 1b Con 1 infected in human HuH7 cells at 10 nM after 72 hrs by luciferase assay in presence of 7.5 uM clemizole", "assay_type": "functional, Hepacivirus hominis, Huh-7", "in_short": "as §1"}, "[4]": {"test_system": "Hepatitis C virus", "experiment": "Antiviral activity against Hepatitis C virus genotype 1b Con 1 infected in human HuH7 cells at 20 nM after 72 hrs by luciferase assay in presence of 7.5 uM clemizole", "assay_type": "functional, Hepacivirus hominis, Huh-7", "in_short": "(§2)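 Huh-7 cells stably carrying a GT1b Con1 bicistronic luciferase replicon, seeded at 8000 cells/well. The test compound and the partner DAA are dosed orthogonally at various concentrations, final 0.5% DMSO, then incubated 72 h at 37°C. Bright-Glo luciferase read-out gives replicon inhibition as % of untreated control. Cytotoxicity is checked in parallel by CellTiter-Fluor. CI and DRI are derived by the Chou–Talalay median-effect method.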"}, "[5]": {"test_system": "Hepatitis C virus", "experiment": "Antiviral activity against Hepatitis C virus genotype 1b Con 1 infected in human HuH7 cells at 20 nM after 72 hrs by luciferase assay in presence of 15 uM clemizole", "assay_type": "functional, Hepacivirus hominis, Huh-7", "in_short": "as §2"}, "[6]": {"test_system": "Hepatitis C virus", "experiment": "Antiviral activity against Hepatitis C virus genotype 1b Con 1 infected in human HuH7 cells at 20 nM after 72 hrs by luciferase assay in presence of 20 uM clemizole", "assay_type": "functional, Hepacivirus hominis, Huh-7", "in_short": "as §2"}, "[7]": {"test_system": "Hepatitis C virus", "experiment": "Antiviral activity against Hepatitis C virus genotype 1b Con 1 infected in human HuH7 cells at 160 nM after 72 hrs by luciferase assay in presence of 7.5 uM clemizole", "assay_type": "functional, Hepacivirus hominis, Huh-7", "in_short": "as §1"}, "[8]": {"test_system": "Hepatitis C virus", "experiment": "Antiviral activity against Hepatitis C virus genotype 1b Con 1 infected in human HuH7 cells at 160 nM after 72 hrs by luciferase assay in presence of 15 uM clemizole", "assay_type": "functional, Hepacivirus hominis, Huh-7", "in_short": "as §1"}, "[9]": {"test_system": "Hepatitis C virus", "experiment": "Antiviral activity against Hepatitis C virus genotype 1b Con 1 infected in human HuH7 cells at 80 nM after 72 hrs by luciferase assay in presence of 3 nM simeprevir", "assay_type": "functional, Hepacivirus hominis, Huh-7", "in_short": "as §2"}, "[10]": {"test_system": "Hepatitis C virus", "experiment": "Antiviral activity against Hepatitis C virus genotype 1b Con 1 infected in human HuH7 cells at 80 nM after 72 hrs by luciferase assay in presence of 6 nM simeprevir", "assay_type": "functional, Hepacivirus hominis, Huh-7", "in_short": "as §2"}, "[11]": {"test_system": "Hepatitis C virus", "experiment": "Antiviral activity against Hepatitis C virus genotype 1b Con 1 infected in human HuH7 cells at 80 nM after 72 hrs by luciferase assay in presence of 24 nM simeprevir", "assay_type": "functional, Hepacivirus hominis, Huh-7", "in_short": "as §2"}, "[12]": {"test_system": "Hepatitis C virus", "experiment": "Antiviral activity against Hepatitis C virus genotype 1b Con 1 infected in human HuH7 cells at 80 nM after 72 hrs by luciferase assay in presence of 30 nM sofobuvir", "assay_type": "functional, Hepacivirus hominis, Huh-7", "in_short": "as §2"}, "[13]": {"test_system": "Hepatitis C virus", "experiment": "Antiviral activity against Hepatitis C virus genotype 1b Con 1 infected in human HuH7 cells at 80 nM after 72 hrs by luciferase assay in presence of 60 nM sofobuvir", "assay_type": "functional, Hepacivirus hominis, Huh-7", "in_short": "as §2"}, "[14]": {"test_system": "Hepatitis C virus", "experiment": "Antiviral activity against Hepatitis C virus genotype 1b Con 1 infected in human HuH7 cells at 80 nM after 72 hrs by luciferase assay in presence of 7.5 uM clemizole", "assay_type": "functional, Hepacivirus hominis, Huh-7", "in_short": "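Con1 GT1b luciferase replicon Huh-7 cells, seeded at 8000 cells/well. The compound was combined orthogonally with clemizole across a range of concentrations (0.5% DMSO final) and incubated for 72 h at 37°C. Bright-Glo luciferase inhibition was expressed as a percentage of the untreated control. Cytotoxicity was run in parallel.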"}, "[15]": {"test_system": "Hepatitis C virus", "experiment": "Antiviral activity against Hepatitis C virus genotype 1b Con 1 infected in human HuH7 cells at 80 nM after 72 hrs by luciferase assay in presence of 15 uM clemizole", "assay_type": "functional, Hepacivirus hominis, Huh-7", "in_short": "as §2"}, "[16]": {"test_system": "Hepatitis C virus", "experiment": "Antiviral activity against Hepatitis C virus genotype 1b Con 1 infected in human HuH7 cells at 160 nM after 72 hrs by luciferase assay in presence of 0.16 nM daclatasvir", "assay_type": "functional, Hepacivirus hominis, Huh-7", "in_short": "as §1"}, "[17]": {"test_system": "Hepatitis C virus", "experiment": "Antiviral activity against Hepatitis C virus genotype 1b harboring Q26R mutation transfected in human HuH7 cells after 72 hrs by luciferase assay", "assay_type": "functional, cell-based, Hepacivirus hominis", "details": "Huh-7, 72 h", "in_short": "(§3)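 Huh-7 cells were transiently electroporated with genotype 1b replicon RNA carrying the specified mutation and plated at 10000 cells/well. Compounds were added at 0.5% DMSO final for 72 h at 37°C. Read-out was Bright-Glo luciferase. EC50 is the mean of two independent runs within 2-fold of each other. A reference drug EC50 was measured alongside each mutant replicon to validate it.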"}, "[18]": {"test_system": "Hepatitis C virus", "experiment": "Antiviral activity against Hepatitis C virus genotype 1b harboring Y93H NS5A mutation transfected in human HuH7 cells after 72 hrs by luciferase assay", "assay_type": "functional, cell-based, Hepacivirus hominis", "details": "Huh-7, 72 h", "in_short": "as §3"}, "[19]": {"test_system": "Hepatitis C virus", "experiment": "Antiviral activity against Hepatitis C virus genotype 1b harboring S282T NS5B (active site) mutation transfected in human HuH7 cells after 72 hrs by luciferase assay", "assay_type": "functional, cell-based, Hepacivirus hominis", "details": "Huh-7, 72 h", "in_short": "as §3"}, "[20]": {"test_system": "Hepatitis C virus", "experiment": "Antiviral activity against Hepatitis C virus genotype 1b harboring M423I NS5B (thumb 2) mutation transfected in human HuH7 cells after 72 hrs by luciferase assay", "assay_type": "functional, cell-based, Hepacivirus hominis", "details": "Huh-7, 72 h", "in_short": "as §3"}, "[21]": {"test_system": "Hepatitis C virus", "experiment": "Antiviral activity against Hepatitis C virus genotype 1b harboring P495A NS5B (thumb 1) mutation transfected in human HuH7 cells after 72 hrs by luciferase assay", "assay_type": "functional, cell-based, Hepacivirus hominis", "details": "Huh-7, 72 h", "in_short": "as §3"}, "[22]": {"test_system": "Hepatitis C virus", "experiment": "Antiviral activity against Hepatitis C virus genotype 1b Con 1 infected in human HuH7 cells at 2.5 nM after 72 hrs by luciferase assay in presence of 6 nM simeprevir", "assay_type": "functional, Hepacivirus hominis, Huh-7", "in_short": "as §1"}, "[23]": {"test_system": "Hepatitis C virus", "experiment": "Antiviral activity against Hepatitis C virus genotype 1b Con 1 infected in human HuH7 cells at 2.5 nM after 72 hrs by luciferase assay in presence of 24 nM simeprevir", "assay_type": "functional, Hepacivirus hominis, Huh-7", "in_short": "as §1"}, "[24]": {"test_system": "Hepatitis C virus", "experiment": "Antiviral activity against Hepatitis C virus genotype 1b Con 1 infected in human HuH7 cells at 2.5 nM after 72 hrs by luciferase assay in presence of 12.5 uM clemizole", "assay_type": "functional, Hepacivirus hominis, Huh-7", "in_short": "as §1"}, "[25]": {"test_system": "Hepatitis C virus", "experiment": "Antiviral activity against Hepatitis C virus genotype 1b Con 1 infected in human HuH7 cells at 2.5 nM after 72 hrs by luciferase assay in presence of 15 uM clemizole", "assay_type": "functional, Hepacivirus hominis, Huh-7", "in_short": "as §1"}, "[26]": {"test_system": "Hepatitis C virus", "experiment": "Antiviral activity against Hepatitis C virus genotype 1b Con 1 infected in human HuH7 cells at 2.5 nM after 72 hrs by luciferase assay in presence of 20 uM clemizole", "assay_type": "functional, Hepacivirus hominis, Huh-7", "in_short": "as §1"}, "[27]": {"test_system": "Hepatitis C virus", "experiment": "Antiviral activity against Hepatitis C virus genotype 1b Con 1 infected in human HuH7 cells at 5 nM after 72 hrs by luciferase assay in presence of 0.08 nM daclatasvir", "assay_type": "functional, Hepacivirus hominis, Huh-7", "in_short": "as §2"}, "[28]": {"test_system": "Hepatitis C virus", "experiment": "Antiviral activity against Hepatitis C virus genotype 1b Con 1 infected in human HuH7 cells at 5 nM after 72 hrs by luciferase assay in presence of 10 uM clemizole", "assay_type": "functional, Hepacivirus hominis, Huh-7", "in_short": "as §2"}, "[29]": {"test_system": "Hepatitis C virus", "experiment": "Antiviral activity against Hepatitis C virus genotype 1b Con 1 infected in human HuH7 cells at 5 nM after 72 hrs by luciferase assay in presence of 17.5 uM clemizole", "assay_type": "functional, Hepacivirus hominis, Huh-7", "in_short": "as §2"}}, "data": [{"compound": "O=C(c1nc2scc(C3CC3)n2c1Cl)N1CCN(C2CCCC2)C(=O)C1", "values": [{"measurement": "CI", "setting": "[1]", "value": 0.69}, {"measurement": "CI", "setting": "[2]", "value": 0.58}, {"measurement": "CI", "setting": "[3]", "value": 0.54}, {"measurement": "CI", "setting": "[4]", "value": 0.56}, {"measurement": "CI", "setting": "[5]", "value": 0.79}, {"measurement": "CI", "setting": "[6]", "value": 1.03}, {"measurement": "CI", "setting": "[7]", "value": 1.17}, {"measurement": "CI", "setting": "[8]", "value": 1.45}, {"measurement": "CI", "setting": "[9]", "value": 0.62}, {"measurement": "CI", "setting": "[10]", "value": 0.37}, {"measurement": "CI", "setting": "[11]", "value": 0.87}, {"measurement": "CI", "setting": "[12]", "value": 0.91}, {"measurement": "CI", "setting": "[13]", "value": 0.64}, {"measurement": "CI", "setting": "[14]", "value": 0.85}, {"measurement": "CI", "setting": "[15]", "value": 1}, {"measurement": "CI", "setting": "[16]", "value": 0.65}, {"measurement": "EC50", "setting": "[17]", "value": 350, "unit": "nM"}, {"measurement": "EC50", "setting": "[18]", "value": 14, "unit": "nM"}, {"measurement": "EC50", "setting": "[19]", "value": 15, "unit": "nM"}, {"measurement": "EC50", "setting": "[20]", "value": 9, "unit": "nM"}, {"measurement": "EC50", "setting": "[21]", "value": 10, "unit": "nM"}, {"measurement": "CI", "setting": "[22]", "value": 0.59}, {"measurement": "CI", "setting": "[23]", "value": 1.31}, {"measurement": "CI", "setting": "[24]", "value": 1.07}, {"measurement": "CI", "setting": "[25]", "value": 1.17}, {"measurement": "CI", "setting": "[26]", "value": 1.45}, {"measurement": "CI", "setting": "[27]", "value": 0.66}, {"measurement": "CI", "setting": "[28]", "value": 0.75}, {"measurement": "CI", "setting": "[29]", "value": 1.26}]}]}
